Calls of active or inactive are those of the source. No cut-off for these calls is given here.
Key:
[1] = system: Brucella pseudogrignonensis; assay: Antibacterial activity against Ochrobactrum pseudogrignonense 4-4DEP at 30 ug/disk after 24 to 48 hrs by disk diffusion method; format: functional; details: for zone of inhibition at 30 µg/disc: read-out: DIZ
How it was run: (§1)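 Marine bacterial isolate from a heavily fouled surface, identified by 16S rRNA gene sequence. Agar disk diffusion: sterilised 5.2 mm paper disks loaded with 30 µg pure compound in CH2Cl2 and dried 3 h at room temperature. Plates were seeded with 100 µL of overnight culture (10^6 cfu/mL) and incubated 24 and 48 h at 26 °C. Read-out was inhibition zone diameter, run in triplicate.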

[2] = system: Brucella pseudogrignonensis; assay: Antibacterial activity against Ochrobactrum pseudogrignonense 21-6PIN at 30 ug/disk after 24 to 48 hrs by disk diffusion method; format: functional; details: for zone of inhibition at 30 µg/disc: read-out: DIZ; how it was run: as §1
[3] = system: Alteromonas sp.; assay: Antibacterial activity against Alteromonas sp. 11-6DEP at 30 ug/disk after 24 to 48 hrs by disk diffusion method; format: functional; details: for zone of inhibition at 30 µg/disc: read-out: DIZ
How it was run: (§2)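 Disk diffusion on agar plates against marine bacterial isolates from a heavily fouled surface, identified by 16S rRNA sequencing. 5.2 mm sterilized paper disks loaded with 30 µg compound in CH2Cl2, dried 3 h at room temperature, then placed on plates spread with 100 µL overnight culture (10^6 cfu/mL). Inhibition zone diameter read after 24 and 48 h at 26 °C. Cu2O 600 µg/disk positive control, CH2Cl2 solvent control, triplicate.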

[4] = system: Oceanobacillus iheyensis; assay: Antibacterial activity against Oceanobacillus iheyensis 31-C at 30 ug/disk after 24 to 48 hrs by disk diffusion method; format: functional; details: for zone of inhibition at 30 µg/disc: read-out: DIZ; how it was run: as §2
[5] = system: Bacillus sp.; assay: Antibacterial activity against Bacillus sp. 10-6DEP at 30 ug/disk after 24 to 48 hrs by disk diffusion method; format: functional; details: Bacillus sp. (in: firmicutes), read-out: DIZ; how it was run: as §2
[6] = system: Kocuria sp. 10-4DEP; assay: Antibacterial activity against Kocuria sp. 10-4DEP at 30 ug/disk after 24 to 48 hrs by disk diffusion method; format: functional; details: for zone of inhibition at 30 µg/disc: read-out: DIZ; how it was run: as §2
[7] = system: Brucella pseudogrignonensis; assay: Antibacterial activity against Ochrobactrum pseudogrignonense 21-6PIN after 24 to 48 hrs by disk diffusion method; format: functional
How it was run: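 MIC by agar disk diffusion per NCCLS against the marine isolate 21-6PIN. Loadings per disk were 30, 16, 8, 4, 2, 1 and 0.5 µg, delivered in MeOH, with methanol alone as negative control. Run in triplicate.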

[8] = system: Bacillus sp.; assay: Antibacterial activity against Bacillus sp. 10-6DEP after 24 to 48 hrs by disk diffusion method; format: functional
How it was run: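 MIC by agar disk diffusion (NCCLS) against Bacillus sp. 10-6DEP. Disks loaded with 30, 16, 8, 4, 2, 1 and 0.5 µg delivered in MeOH. Methanol alone as negative control. Triplicate.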

[9] = system: Brucella pseudogrignonensis; assay: Antibacterial activity against Ochrobactrum pseudogrignonense 4-4DEP after 24 to 48 hrs by disk diffusion method; format: functional
[10] = system: Escherichia coli; assay: Antiquorum sensing activity against Escherichia coli pS401 assessed as inhibition of Pseudomonas putida IsoF derived acyl-homoserinelactone-induced bioluminescence upto 200 ug after overnight incubation
How it was run: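 Biosensor agar overlay. E. coli pS401 and P. putida IsoF grown in LB broth. 15 mL of each culture mixed into LB soft agar (0.8%) and poured over prewarmed LB agar plates. Paper disks received 10 or 20 µL of a 10 mg/mL compound solution. Plates incubated overnight at 37 °C and luminescence imaged. QS inhibition was scored where light was lost but growth around the disk was unaffected.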

Structure (SMILES) | zone of inhibition at 30 µg/disc [1] | zone of inhibition at 30 µg/disc [2] | diameter of the inhibition zone (DIZ) [3] | zone of inhibition at 30 µg/disc [4] | zone of inhibition at 30 µg/disc [5] | diameter of the inhibition zone (DIZ) [6] | MIC [7] | MIC [8] | MIC [9] | zone of inhibition at 30 µg/disc [6] | Activity [10] | diameter of the inhibition zone (DIZ) [2] | zone of inhibition at 30 µg/disc [3] | diameter of the inhibition zone (DIZ) [4] | diameter of the inhibition zone (DIZ) [1]
C=C(C)[C@H]1CC/C(C)=C/CC[C@@]2(C)O[C@@H]2CC/C(COC(C)=O)=C\[C@@H]1OC(C)=O | 6 mm | ≥ 10 mm | inactive | 6 mm | 8 mm | inactive | 30 µg | 30 µg | >30 µg | – | – | – | – | – | –
C=C1CC/C=C(\C)CC[C@H](C(=C)C)[C@@H](OC(C)=O)/C=C(/COC(C)=O)CC[C@H]1O | 6 mm | 6 mm | inactive | 6 mm | 8 mm | – | >30 µg | >30 µg | – | 6 mm | Active | – | – | – | –
C=C(C)[C@H]1CC/C(C)=C/CC[C@@](C)(Cl)[C@H](O)CC/C(COC(C)=O)=C\[C@@H]1OC(C)=O | 6 mm | – | inactive | 6 mm | 8 mm | inactive | >30 µg | >30 µg | – | – | – | inactive | – | – | –
C=C(C)[C@H]1CC/C(C)=C/C/C=C(\C)[C@H](O)CC/C(COC(C)=O)=C\[C@@H]1OC(C)=O | 6 mm | 8 mm | – | 6 mm | 8 mm | – | 30 µg | 30 µg | >30 µg | 6 mm | Active | – | 6 mm | – | –
C=C(C)[C@H]1CC/C(C)=C/C/C=C(/C)[C@@H](O)CC/C(COC(C)=O)=C\[C@@H]1OC(C)=O | 6 mm | – | inactive | – | 6 mm | inactive | >30 µg | >30 µg | – | – | – | inactive | – | inactive | –
C=C(C)[C@H]1CC/C(C)=C/CC[C@@]2(C)O[C@@H]2CC/C(COC(C)=O)=C\[C@@H]1O [ASPERDIOL ACETATE] | – | ≥ 10 mm | inactive | – | 8 mm | inactive | 30 µg | 30 µg | >30 µg | – | – | – | – | inactive | inactive
C=C(C)[C@H]1CC/C(C)=C/CC[C@@]2(C)O[C@@H]2CC/C(CO)=C\[C@@H]1O [ASPERDIOL] | – | 8 mm | inactive | – | 6 mm | inactive | >30 µg | 4 µg | – | – | – | – | – | inactive | inactive
C=C(C)[C@@H]1C/C=C(/C=O)CC[C@H]2O[C@]2(C)CC/C=C(\C)CC1 [KNIGHTAL] | – | 6 mm | – | 6 mm | 8 mm | – | 8 µg | 16 µg | 8 µg | 8 mm | Active | – | 6 mm | – | inactive
C=C(C)[C@@H]1C/C=C(/COC(C)=O)CC[C@H]2O[C@]2(C)CC/C=C(\C)CC1 [KNIGHTOL ACETATE] | – | 6 mm | inactive | 6 mm | 6 mm | inactive | 8 µg | 30 µg | 8 µg | – | – | – | – | – | inactive
C=C(C)[C@@H]1C/C=C(/CO)CC[C@H]2O[C@]2(C)CC/C=C(\C)CC1 [KNIGHTOL] | – | 6 mm | – | 6 mm | ≥ 10 mm | – | 8 µg | 2 µg | – | ≥ 10 mm | Active | – | 6 mm | – | inactive
